hK5 inh = inhibitors of human kallikrein 5; hit rate 0.59% among 210,000; recombinant hK5, fluorogenic AMC substrate cleavage; Q9Y337; inhibition, % at 5 µM;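 active = inhibition of 40% or more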;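 note: 0% = enzyme controls without compound and 100% = no-enzyme blanks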
FXIa inh = blocks human coagulation factor XIa protease activity; P03951; purified FXIa, Boc-Glu-Ala-Arg-AMC fluorogenic substrate; inhibition, % at 5 µM; hit rate 0.14% among 220,000; AID 798;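 active = inhibition of at least 40%; inactive = inhibition below 40%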;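 note: fluorescence of freed AMC excited at 355 nm; 0% = enzyme without compound and 100% = no enzyme blank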
FXIIa inh = inhibitors of human coagulation factor XIIa; purified FXIIa, Boc-QGR-AMC fluorogenic substrate, 2 h; inhibition, % at 5 µM; P00748; AID 800; hit rate 0.3% among 220,000; in the data active = inhibition above about 40%;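 note: 0% = enzyme with no compound and 100% = blank without enzyme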
Target sequence (P00748 20-372 limits assumed): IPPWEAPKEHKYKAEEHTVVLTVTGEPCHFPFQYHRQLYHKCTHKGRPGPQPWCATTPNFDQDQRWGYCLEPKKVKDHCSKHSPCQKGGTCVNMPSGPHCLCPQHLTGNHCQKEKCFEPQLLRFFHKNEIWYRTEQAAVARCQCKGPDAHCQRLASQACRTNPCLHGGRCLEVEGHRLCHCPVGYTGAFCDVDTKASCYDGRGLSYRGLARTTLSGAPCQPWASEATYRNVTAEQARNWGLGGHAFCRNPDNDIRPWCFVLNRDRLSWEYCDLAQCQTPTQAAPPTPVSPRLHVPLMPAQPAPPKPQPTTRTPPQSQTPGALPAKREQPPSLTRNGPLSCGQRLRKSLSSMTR
Target sequence (P00748 373-615 limits assumed): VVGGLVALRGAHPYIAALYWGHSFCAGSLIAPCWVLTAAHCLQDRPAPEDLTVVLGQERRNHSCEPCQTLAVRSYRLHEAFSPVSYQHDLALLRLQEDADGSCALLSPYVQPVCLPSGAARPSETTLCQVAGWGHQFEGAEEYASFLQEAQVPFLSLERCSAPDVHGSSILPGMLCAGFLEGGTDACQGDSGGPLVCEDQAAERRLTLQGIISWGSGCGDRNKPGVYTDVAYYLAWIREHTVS
thrombin 1536 = thrombin (human) inhibition; P00734; alpha-thrombin, Boc-VPR-AMC fluorogenic substrate cleavage; inhibition, % at 5 µM; hit rate 0.26% among 220,000; AID 1046;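 active = inhibition at or above 40%; inactive = inhibition below 40%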;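 note: 0% = enzyme with no compound and 100% = wells without enzyme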
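Test system: human alpha-thrombin protein / Dosing: one concentration per compound, 5 µM, with 0.2% DMSO / Medium: pH 7.5 Tris-saline with Tween 20 / Benchmarks: no-compound enzyme wells and no-enzyme blanks / Read-out basis: percent inhibition of thrombin substrate cleavage / Timing: reaction at room temperature / Measured by: fluorescence, ex 355 nm, em 460 nm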
HSV augment = HSV replication enhancement. hit rate 0.005% among 220,000. HSV replication augmentation in cells, fold increase. maximum fold increase; in the data active = maximum fold increase above about 1.5; tested in PC3 cells
Furin inh = inhibitors of human furin. inhibition, % at 20 µM or 30 µM. P09958. purified furin, fluorogenic substrate cleavage. AID 463115. hit rate 0.061% among 220,000; in the data active = inhibition above about 25%
Numbers without * were called inactive; i = inactive; · = no result given. Shown are actives, neighbours in structure and some others; about 1% of the full set was active somewhere.

SMILES	hK5 inh	FXIa inh	FXIIa inh	thrombin 1536	HSV augment	Furin inh
CCc1nccn1C(=O)c1cnn2c(C(F)F)cc(-c3ccccc3)nc12	2.3	11.4	16.1	76.3*	i	-4.1
COc1ccccc1C(=O)n1nc(-c2cccnc2)nc1NCc1ccccc1	0.4	14.6	3.2	·	i	-13.6
CS(=O)(=O)N(CC(=O)N/N=C/c1ccccc1C(=O)O)c1cccc(Cl)c1Cl	16.4	36.1	56.6*	20.5	i	-8.4
CC(C)(C)C(=O)N1NC(=Nc2ccccc2)SC1(C)C	33.7	30.8	40.4*	6.2	i	-5.3
CCN1C(=O)/C(=C/N(C(C)=O)c2ccccc2)N(c2ccccc2)C1=S	50.4*	9.1	21.6	76.2*	i	-11.8
CCCNC(=O)c1cccc(Cn2cc(Br)c([N+](=O)[O-])n2)c1	41.3*	8.5	38.7	11.4	i	-18.5
Cc1ccc(NC(=O)/C(C#N)=C/c2cn(CC(=O)NCc3ccco3)c3ccccc23)cc1C	-1.6	1.2	6.0	-6.5	i	-23.4
Cc1c(-c2cccs2)[n+](=O)c2c(n1[O-])CCC2	60.3*	17.1	34.3	40.1*	i	-18.3
O=C(CSc1nc2[nH]ncc2c(=O)[nH]1)N1CCCCC1	36.1	3.4	14.7	47.0*	i	-11.4
COc1cccc(N2CCN(C3CC(=O)N(c4ccc(F)c(Cl)c4)C3=O)CC2)c1 (centres undefined)	44.0*	-4.1	-3.0	0.1	i	-24.2
Fc1ccc(NC(=S)N2CCc3ccccc3C2)c(F)c1	-4.6	-3.5	7.9	1.7	i	-19.3
CC(C)c1ccc(C(=O)N2CCN(c3cnn(C)c(=O)c3Cl)CC2)cc1	-7.7	-4.7	5.0	-1.4	i	-9.0
CN1N=C(C(C)(C)C)CSC1=Nc1ccccc1	-0.2	-2.1	11.3	-2.8	i	-13.8
CCOC(=O)C1CCN(c2ccc(Cl)nn2)CC1	-13.4	-1.2	0.3	2.5	i	-19.4
CC(Sc1ccsc1[N+](=O)[O-])C(=O)NCc1ccco1 (centres undefined)	-1.6	5.8	1.2	0.8	i	-2.8
CC(C)(C)C(=O)Nc1ccc(C(=O)N/N=C/c2ccccc2OC(=O)c2ccc(Cl)cc2)cc1	-11.2	11.6	18.9	-1.1	i	-18.1
O=c1c2cc3c(cc2[nH]c(=S)n1CCN1CCOCC1)OCO3	-13.8	-8.9	-1.1	2.5	i	-7.4
O=S(=O)(NC1CC1)c1ccc(S(=O)(=O)N(Cc2ccccn2)C2CC2)cc1	-1.7	-4.6	1.9	-4.8	i	-7.4
O=C(CSc1nc2ccccc2s1)NC1CCCC1	7.6	7.4	42.1*	4.5	i	0.0
CC1CCCCN1CCn1c(=S)[nH]c2cc3c(cc2c1=O)OCO3 (centres undefined)	-6.2	-3.2	-1.1	0.6	i	-3.4
O=C(NC1CC1)C1=C[C@@H](c2ccc(Br)cc2)C[C@@H](OCc2ccc(CO)cc2)O1	-2.1	-3.4	2.0	-6.4	i	-29.0
COc1ccccc1CN(CC(=O)NCc1ccco1)C(=O)CNS(=O)(=O)c1ccccc1	0.2	-3.4	0.3	4.1	i	-13.4
Cc1ccc(S(=O)(=O)NC2(C(F)(F)F)NC(=O)N(C)C2=O)cc1 (centres undefined)	67.4*	7.2	21.6	13.8	i	-18.0
CCC(C)NC(=O)CSc1ncnc2sccc12 (centres undefined)	18.5	31.4	40.3*	25.9	i	-10.8
CC(=O)NNC(=O)c1nc(-c2ccccc2)c(C)o1	-4.7	-0.4	8.8	2.2	i	-8.7
SMILES	hK5 inh	FXIa inh	FXIIa inh	thrombin 1536	HSV augment	Furin inh
CCOc1ccc2[nH]c(=O)c(C(c3nnnn3C3CCCCC3)N3CCN(CC)CC3)cc2c1 (centres undefined)	-1.4	-18.6	-18.1	-2.9	i	-40.3
O=C(O)C1CCN(c2ccc(Cl)nn2)CC1	1.4	-2.4	9.0	54.9*	·	-36.3
O=C(NNc1cc(N2CCOCC2)nc(N2CCOCC2)n1)c1ccc([N+](=O)[O-])cc1	68.3*	30.6	22.2	2.5	i	-0.9
Cc1ccc(NC(=O)C(=O)NCCN2CCN(S(=O)(=O)c3ccccc3)CC2)cc1C	5.4	1.4	7.4	·	i	-6.2
COC(=O)NC1CSCC1OC(=O)CCN1C(=O)c2ccccc2C1=O (centres undefined)	-4.0	0.6	10.9	2.3	i	-13.1
CCOC(=O)CCC(=O)NCc1ccc2c(c1)cc(C)n2C	54.2*	-2.1	15.6	5.3	i	-20.3
CC(=O)C1=C(C)OC(N)=C(C#N)C1c1ccncc1 (centres undefined)	0.9	-21.9	7.1	-3.8	i	-17.4
CCc1ccc(C2CC(c3ccccc3)n3ncnc3N2)cc1 (centres undefined)	45.0*	-14.6	-9.1	-3.6	i	-11.0
O=C(CSc1nc2[nH]ncc2c(=O)[nH]1)N1CCCC1	-5.3	4.0	8.3	-15.4	i	-17.4
Clc1ccc(Cn2ncc3c(N4CCCCC4)ncnc32)cc1	-3.9	7.5	9.8	-1.1	i	-10.0
N/C(CN1CCCCC1)=N\S(=O)(=O)c1cc(Cl)cc(Cl)c1	-0.6	3.2	6.9	-4.4	i	-19.7
CCc1nnc(NC(=O)c2ccc(NC(=O)C(C)C)cc2)s1	0.4	43.3*	3.6	2.1	i	-10.4
COc1ccc(S(=O)(=O)N(CCCN2CCCC2=O)Cc2cc3c(C)cc(C)cc3[nH]c2=O)cc1	133.4*	-6.0	-1.0	6.0	i	-27.3
O=[N+]([O-])c1nn(-c2ccc(Cl)cc2)n(O)c1=NCc1cccnc1	-3.9	3.7	4.0	-9.6	i	-2.0
COc1ccc(OCCSCc2nnc(NC(=O)Nc3ccc(Cl)cc3)s2)cc1	-19.7	-4.8	1.8	-12.0	i	-18.0
C=CCNC(=O)N[C@@H](Cc1ccccc1)C(=O)OC	-3.7	1.2	7.6	1.4	i	-9.2
O=C(COC(=O)c1cccc2ccccc12)NCC1CCCO1 (centres undefined)	4.0	-2.1	6.1	-3.5	i	-22.1
O=C(CSC1CCCCC1)Nc1nccs1	54.3*	17.7	26.9	104.4*	·	-24.9
CCOC(=O)C1=C(C)N(CCCC(=O)O)C(=O)NC1c1ccccc1OS(=O)(=O)c1ccc(C)cc1 (centres undefined)	-5.2	7.0	19.8	4.4	i	-10.4
Cc1ccccc1NNC(=O)C(=O)NNc1ccccc1C	50.2*	16.1	34.3	18.0	i	-6.6
Cc1ccc(C)c(NC(=O)/C(C#N)=C/c2cn(CC(=O)NCc3ccco3)c3ccccc23)c1	45.8*	11.8	1.4	30.7	i	-18.1
C/C(=N\NS(=O)(=O)c1ccc(Cl)c([N+](=O)[O-])c1)c1cc2ccccc2o1	0.8	-7.1	0.7	-1.3	i	-18.0
O=C1CN(C(=O)c2cc3ccccc3o2)c2ccccc2N1	14.4	15.5	25.9	9.6	i	-5.0
Cc1ccc(N(CC(O)CN2C(=O)NC(C)(C)C2=O)S(=O)(=O)c2ccc(C)cc2)cc1 (centres undefined)	31.2	34.4	49.2*	12.0	i	11.0
COc1ccc(C2C(=O)c3ccccc3C2=O)cc1OC	18.1	8.9	17.3	55.7*	i	3.2
CCOc1cccc2c1OC1(C)CC2NC(=O)N1Cc1ccccc1 (centres undefined)	37.8	62.2*	36.7	3.7	i	-8.2
O=C(Nc1ccc(Br)cc1)Nc1ccccc1Cl	1.3	2.2	4.8	0.1	i	-17.2

High-throughput results (PubChem BioAssay)
